According to ChEMBL document CHEMBL1151445, “Molecular epidemiology and mechanisms of carbapenem resistance in Pseudomonas aeruginosa isolates from Spanish hospitals” (2007):
Converted amounts (≈) assume the structure as drawn.

What was measured:
[1] = system: Pseudomonas aeruginosa; experiment: Antimicrobial activity against carbapenem-resistant Pseudomonas aeruginosa clinical isolate assessed as resistant isolates; assay type: functional
[2] = system: Pseudomonas aeruginosa; experiment: Antimicrobial activity against carbapenem-susceptible Pseudomonas aeruginosa clinical isolate assessed as resistant isolates; assay type: functional
[3] = system: Pseudomonas aeruginosa; experiment: Antimicrobial activity against Pseudomonas aeruginosa GY3 producing blaVIM-2 by E-test; assay type: functional
[4] = system: Pseudomonas aeruginosa; experiment: Antimicrobial activity against Pseudomonas aeruginosa PAO1 harboring pV2GY3 with blaVIM-2 and aac(6)'-32 by E-test; assay type: functional
How it was run: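 Plasmid DNA from clinical strain GY3 was electroporated into PAO1. Transformants were selected on Luria-Bertani agar with 8 μg imipenem/ml and checked with MBL Etest strips and PCR for the MBL gene. MICs for the transformant were determined by Etest.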

[5] = system: Pseudomonas aeruginosa; experiment: Antimicrobial activity against Pseudomonas aeruginosa PAO1 by E-test; assay type: functional
[6] = system: Escherichia coli; experiment: Antimicrobial activity against Escherichia coli XL1-Blue harboring pGTAAC-32 with cloned aac(6)'-32 by E-test
[7] = system: Escherichia coli; experiment: Antimicrobial activity against Escherichia coli XL1-Blue by E-test; assay type: functional
[8] = system: Pseudomonas aeruginosa; experiment: Antimicrobial activity against carbapenem-resistant Pseudomonas aeruginosa clinical isolate; assay type: functional
[9] = system: Pseudomonas aeruginosa; experiment: Antimicrobial activity against carbapenem-resistant Pseudomonas aeruginosa clinical isolate

Molecule | Activity [1] [%] | Activity [2] [%] | MIC [3] [mg/L] | MIC [4] [mg/L] | MIC [5] [mg/L] | MIC [6] [mg/L] | MIC [7] [mg/L] | MIC [8] [mg/L] | MIC [9] [mg/L]
CC1COc2c(N3CCN(C)CC3)c(F)cc3c(=O)c(C(=O)O)cn1c23 (stereo not drawn) [OFLOXACIN] | 68 | 32 |  |  |  |  |  |  | 
O=C(O)c1cn(C2CC2)c2cc(N3CCNCC3)c(F)cc2c1=O [CIPROFLOXACIN] |  |  | > 32 |  |  |  |  |  | 
NCC[C@H](O)C(=O)N[C@@H]1C[C@H](N)[C@@H](O[C@H]2O[C@H](CN)[C@@H](O)[C@H](O)[C@H]2O)[C@H](O)[C@H]1O[C@H]1O[C@H](CO)[C@@H](O)[C@H](N)[C@H]1O [AMIKACIN] | 19 | 9 | 64 (≈ 109 µM) | 48 (≈ 82 µM) | 3 (≈ 5.12 µM) | 1.5 (≈ 2.56 µM) | 0.75 (≈ 1.28 µM) |  | 
CCN1CCN(C(=O)N[C@@H](C(=O)N[C@@H]2C(=O)N3[C@@H]2SC(C)(C)[C@@H]3C(=O)O)c2ccccc2)C(=O)C1=O [PIPERACILLIN] | 28 | 9 | 16 (≈ 30.9 µM) | 16 (≈ 30.9 µM) | 2 (≈ 3.86 µM) |  |  |  | 
C[C@@H](O)[C@H]1C(=O)N2C(C(=O)O)=C(S[C@@H]3CN[C@H](C(=O)N(C)C)C3)[C@H](C)[C@H]12 [MEROPENEM] | 68 |  | 16 (≈ 41.7 µM) | 16 (≈ 41.7 µM) | 0.38 (≈ 0.991 µM) |  |  | 8 (≈ 20.9 µM) | 8 (≈ 20.9 µM)
C[C@@H](O)[C@H]1C(=O)N2C(C(=O)O)=C(SCCNC=N)C[C@H]12 [IMIPENEM ANHYDROUS] | 95 |  | > 32 | > 32 | 2 (≈ 6.68 µM) |  |  |  | 
GENTAMICIN | 59 | 26 | 32 | 16 | 2 |  | 0.19 |  | 
CC1(C)S[C@@H]2[C@H](NC(=O)[C@H](C(=O)O)c3ccsc3)C(=O)N2[C@H]1C(=O)O [TICARCILLIN] | 34 | 11 | > 256 | > 256 | 12 (≈ 31.2 µM) |  |  |  | 
CC(C)(O/N=C(\C(=O)N[C@@H]1C(=O)N2C(C(=O)[O-])=C(C[n+]3ccccc3)CS[C@H]12)c1csc(N)n1)C(=O)O [CEFTAZIDIME] | 46 | 11 | 16 (≈ 29.3 µM) | 24 (≈ 43.9 µM) | 1.5 (≈ 2.74 µM) |  |  |  | 
CO/N=C(\C(=O)N[C@@H]1C(=O)N2C(C(=O)[O-])=C(C[N+]3(C)CCCC3)CS[C@H]12)c1csc(N)n1 |  |  | 16 (≈ 33.3 µM) | 16 (≈ 33.3 µM) | 1.5 (≈ 3.12 µM) |  |  |  | 
NC[C@H]1O[C@H](O[C@H]2[C@H](O)[C@@H](O[C@H]3O[C@H](CO)[C@@H](O)[C@H](N)[C@H]3O)[C@H](N)C[C@@H]2N)[C@H](N)C[C@@H]1O [TOBRAMYCIN] | 44 | 9 | > 256 | 64 (≈ 137 µM) | 0.75 (≈ 1.6 µM) | 6 (≈ 12.8 µM) | 0.38 (≈ 0.813 µM) |  | 
C[C@H]1[C@H](NC(=O)/C(=N\OC(C)(C)C(=O)O)c2csc(N)n2)C(=O)N1S(=O)(=O)O [AZTREONAM] |  |  | 2 (≈ 4.59 µM) | 2 (≈ 4.59 µM) |  |  |  |  | 
